Scp1 inh – inhibitors of human Scp-1 phosphatase; Recombinant Scp1, phosphopeptide, malachite green phosphate absorbance; actives 0.88% (n = 340,000); inhibition, % at 20 µM; AID 493091;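 active = inhibition above about 50% at 20 µM, limit read from the data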
Target sequence (Q9GZU7 76-261 limits assumed): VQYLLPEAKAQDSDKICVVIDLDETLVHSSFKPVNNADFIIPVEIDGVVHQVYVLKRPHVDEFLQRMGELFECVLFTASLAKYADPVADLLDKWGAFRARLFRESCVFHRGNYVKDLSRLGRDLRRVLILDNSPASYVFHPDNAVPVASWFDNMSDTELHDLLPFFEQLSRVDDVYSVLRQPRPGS
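System: truncated SCP-1 phosphatase (76-261aa); medium: Tris acetate buffer pH 5.5 with MgCl2 and Tween-20; incubation: 45 min room-temperature reaction, 5 min colour, 30 min stabiliser; compound: single 20 µM dose, 1% DMSO; reagent: Phosphorylated 17-residue peptide substrate; read-out: % inhibition at 20 µM; technique: colorimetric free-phosphate detection, absorbance 630 nm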
SUMO1 PPI mod – alters human SUMO1 binding to SIM partners; P63165; SUMO1 binding to a labelled peptide, TR-FRET, 1 h; inhibition, % at 20 µM; actives 0.33% (n = 360,000); in the data active = inhibition above about 37%
LMPTP block – blocks human LMPTP phosphatase; recombinant LMPTP-A, OMFP fluorogenic substrate, fluorescence intensity; actives 0.22% (n = 360,000); inhibition, % at 20 µM;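 active = compounds that cut the enzyme signal by at least half of the control window in the single-dose screen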
Target sequence (P24666 whole entry, looked up): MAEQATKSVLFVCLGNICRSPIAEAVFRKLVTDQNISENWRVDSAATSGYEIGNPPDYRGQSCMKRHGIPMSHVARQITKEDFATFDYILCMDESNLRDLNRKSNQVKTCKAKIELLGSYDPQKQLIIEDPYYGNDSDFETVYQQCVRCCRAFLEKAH
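Test system: LMPTP-A phosphatase enzyme. Amount: LMPTP-A at 0.625 nM final in the reaction. Reagent: OMFP substrate, 400 µM final. Times: 50 min at room temperature. Signal: endpoint fluorescence intensity from OMFP dephosphorylation. Read-out basis: % inhibition. Benchmarks: no-enzyme and uninhibited controls.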
STEP block – inhibitors of human striatal-enriched phosphatase STEP; AID 588621; inhibition, % at 20 µM; recombinant STEP, OMFP fluorogenic substrate, fluorescence; actives 0.25% (n = 360,000); P54829;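 active = inhibition at 20 µM, scaled per plate between control wells, above about 37%, limit read from the data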
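medium = Bis-Tris buffer pH 6.0, 2.5 mM DTT, 0.005% Tween 20 | test system = STEP (striatal-enriched tyrosine phosphatase) enzyme, cell-free | measure = normalized % inhibition | compound dosing = 20 µM, 1% DMSO | also added = 25 µM OMFP | schedule = reaction 20 min, ambient temperature | measured by = fluorescence read at 480 nm ex / 540 nm em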
DNMT1 inh – blocks human DNA methyltransferase DNMT1. DNMT1 molecular beacon, Hinp1I cleavage, fluorescence. actives 0.83% (n = 360,000). inhibition (reported as % activation of signal), % at 10 µM. AID 588458. P26358; in the data active = inhibition above about 50%
CSN deneddyl inh – CSN deneddylation inhibition; Q92905; Purified CSN, SCF-Nedd8-OG deneddylation, fluorescence polarization; inhibition, % at 12.5 µM; actives 0.38% (n = 360,000);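 active = pattern-corrected inhibition above about 35%, with an unprinted fluorescence ratio check between 0.5 and 1.5, limit read from the data, passing the limit was not always enough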
Target sequence (Q92905 whole entry, looked up, one chain of several): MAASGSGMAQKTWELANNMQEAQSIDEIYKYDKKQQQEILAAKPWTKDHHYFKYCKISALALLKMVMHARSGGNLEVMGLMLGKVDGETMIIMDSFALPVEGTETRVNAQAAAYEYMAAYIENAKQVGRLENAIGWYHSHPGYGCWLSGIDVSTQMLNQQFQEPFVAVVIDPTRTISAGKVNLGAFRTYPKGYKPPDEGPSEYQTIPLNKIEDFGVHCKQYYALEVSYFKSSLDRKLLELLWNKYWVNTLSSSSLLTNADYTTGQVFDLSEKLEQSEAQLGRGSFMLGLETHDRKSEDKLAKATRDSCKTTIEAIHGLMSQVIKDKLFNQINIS
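Assay system: HEK293T-derived human Csn5 enzyme; quantity: 0.24 nM enzyme; medium: Tris/NaCl/DTT buffer, pH 7.5; also added: substrate SCFSkp2-Nedd8OG, 10 nM; doses: 12.5 µM compound; schedule: 90 min reaction at room temperature; signal: FP; read-out: % inhibition of substrate cleavage by Csn5; benchmarks: substrate-only high control, full reaction low control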
Scp1 confirm – confirmation of human Scp-1 phosphatase inhibitors. AID 540281. actives 61% (n = 2,500). inhibition, % at 20 µM. recombinant SCP-1 catalytic domain, phosphate release, malachite green absorbance. shares compounds with Scp1 inh
Scp-1 MG ctr – counter-screen for Scp-1 inhibitors: colorimetric interference | apparent inhibition (interference), % at 20 µM | AID 540313 | 2,500 tested, under 10 active | Colorimetric interference counterscreen, malachite green absorbance 630 nm | shares compounds with Scp1 inh;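 also: compounds added after enzyme reaction finished so only phosphate colour detection is probed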
Scp1 DSF – Scp-1 (human) binding by thermal shift; actives 25% (n = 1,500); AID 540329; Recombinant SCP1, Sypro Orange thermal shift Tm; thermal shift relative to vanadate control, % at 40 µM; shares compounds with Scp1 inh;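 active = substances whose mean melting-temperature shift, as a percentage of the reference inhibitor's shift, reaches about 5.3%, limit read from the data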
Hits are given with their value; i = inactive; nt = no result given. Compounds with a hit are over-represented: about 2% of the library has one in this group of screens.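 The calls were made as follows, unless noted: active = inhibition of at least 30% at 20 µM; inactive = the rest.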

SMILES	Scp1 inh	SUMO1 PPI mod	LMPTP block	STEP block	DNMT1 inh	CSN deneddyl inh	Scp1 confirm	Scp-1 MG ctr	others
Cc1cccc(N2CCN(C(=O)c3ccc(S(=O)(=O)N(C)c4ccccc4)cc3)CC2)c1C	98.5	i	i	i	i	i	74.8	i	Scp1 DSF=i
CN(Cc1cccc(F)c1)CC(O)COCc1ccccc1Cl (stereo not drawn)	i	i	i	i	i	i	nt	nt
CC1CCc2nc3ccccc3c(C(=O)OCC(=O)N3CCc4ccccc43)c2C1 (stereo not drawn)	50.1	i	i	i	i	i	i	i
CCCCNC(=O)COC(=O)c1c2c(nc3ccccc13)CCC2	61.8	i	i	i	i	i	46.1	i	Scp1 DSF=8.4
Cc1oc(/N=C/c2cccc3ccccc23)c(C#N)c1C	65.3	i	i	i	i	i	i	i
CCN(CC)c1ccc(/C=N/NC(=O)c2c(-c3ccccc3)noc2C)cc1	i	i	i	i	i	i	nt	nt
Cc1onc(-c2ccccc2)c1C(=O)NCc1ccccc1F	i	i	i	i	i	i	nt	nt
CC(=O)Nc1ccc(S(=O)(=O)NCCC(=O)OCC(=O)N2CCN(C(=O)c3ccco3)CC2)cc1	77	i	i	i	i	i	66	i	Scp1 DSF=5.9
Cc1ccc(S(=O)(=O)NC(=O)c2ccc(-c3ccc(C)c4ccccc34)o2)cc1	61	i	i	i	i	i	77	i	Scp1 DSF=i
O=C(NCCc1ccccn1)C1CC(=O)N(Cc2ccccc2Cl)C1 (stereo not drawn)	i	i	i	i	i	i	i	i
COc1cccc(-n2c(=O)c3c(C)c(C(=O)N(C)C)sc3n(CC(=O)NCC3CCCO3)c2=O)c1 (stereo not drawn)	i	i	i	i	i	i	nt	nt
Cc1ccn2c(=O)nc(SCC(=O)NCc3ccccc3)nc2c1	87	i	i	i	i	i	61	i	Scp1 DSF=5.7
Cc1nc2ccc(NC(=O)c3ccccc3)cc2c(=O)n1Cc1ccc(F)cc1	nt	i	i	i	i	i	nt	nt
CCc1cc2c3c(c1)C1(C(=O)N3C(C)(C)C=C2C)C(C#N)=C(N)Oc2[nH]c(=O)[nH]c(=O)c21 (stereo not drawn)	i	i	i	i	i	i	nt	nt
CN1CCN(S(=O)(=O)c2cccc(C(=O)N(C)CC(=O)Nc3ccc(F)c(F)c3F)c2)CC1	95	i	i	i	i	i	i	i
COc1cccc(NS(=O)(=O)c2ccc3c(c2)N(C(C)=O)CCO3)c1	i	i	i	i	i	i	nt	nt
COc1cccc2cc(C(=O)CS(=O)(=O)c3ccc(C)cc3)c(=O)oc12	66	i	i	i	i	i	i	i
Cc1ccc(S(=O)(=O)N(C)C[C@@H]2Oc3ccc(NS(=O)(=O)c4ccccc4)cc3CC(=O)N([C@@H](C)CO)C[C@H]2C)cc1	50	i	i	i	i	i	i	i
C=CCNC(=O)COC(=O)c1c2c(nc3ccccc13)CCC2	66.4	i	i	i	i	i	65.4	i	Scp1 DSF=9.5
C/C=C/C(=O)Nc1cccc(C2=NOC3(C2)C[C@H](C(N)=O)N(C(=O)/C=C/C)C3)c1 (stereo partly drawn)	i	i	i	i	i	i	nt	nt
COc1ccccc1NC(=O)/C(N=Nc1ccc(C)c(S(=O)(=O)Nc2ccccc2Cl)c1)=C(\C)O	50	i	i	i	i	i	i	i
O=C(O)C1=C[C@@H](c2ccccc2)C[C@@H](OCc2ccc(CO)cc2)O1	i	i	i	i	i	i	nt	nt
O=C1NC(=S)SC1=Cc1ccccc1Br	i	i	i	i	i	i	nt	nt
C=CCc1cc(/C=C/c2nc(O)c([N+](=O)[O-])c(=O)[nH]2)cc(OC)c1O	64	i	i	i	i	i	59	i	Scp1 DSF=11
C[C@H]1CN(C2CCCCC2)C(=O)[C@@H]1CC(=O)Nc1ccc(Br)cc1	nt	i	i	i	i	i	nt	nt
SMILES	Scp1 inh	SUMO1 PPI mod	LMPTP block	STEP block	DNMT1 inh	CSN deneddyl inh	Scp1 confirm	Scp-1 MG ctr	others
O=C1CCCC(O)=C1C(C#Cc1ccccc1)C1=C(O)CCCC1=O	i	i	i	i	i	i	nt	nt
Cn1cc(C(=O)Nc2ccc(C#N)cc2)c2ccccc2c1=O	i	i	i	i	i	i	nt	nt
COc1ccc([C@H]2CC(=O)C=C(c3ccc(Oc4ccccc4)cc3)C2)cc1OC	i	i	i	i	i	i	nt	nt
CCOc1ccc(/C=N/n2c(-c3ccccc3)n[nH]c2=S)cc1	i	i	i	i	i	i	nt	nt
CCOc1cc(/C=C/c2cccc[n+]2C)ccc1O	72.2	i	i	i	i	i	i	i
C#CCOCCOCCOCCNc1nc(N2CCN(C(=O)CCCCCCCCCCNC(=O)[C@H](CO)n3cc(CCCSC)nn3)CC2)nc(N2CCN(C(=O)CCCCCCCCCCNC(=O)[C@H](CCCCN)n3cc(CCO)nn3)CC2)n1	i	i	i	i	i	i	nt	nt
O=C(COC(=O)c1ccc(S(=O)(=O)N2CCCCC2)cc1)NCc1ccco1	54.1	i	i	i	i	i	73.3	i	Scp1 DSF=i
CCC1SC2=NC(C)=C(C(=O)OCC(C)C)C(/C=C/c3ccccc3OC)N2C1=O (stereo not drawn)	i	i	i	i	i	i	nt	nt
O=C1Nc2ccccc2S/C1=C/c1cccs1	i	i	i	i	i	i	nt	nt
CCOc1ccc(C(=O)Nc2cc(-c3nc4ccccc4[nH]3)ccc2C)cc1[N+](=O)[O-]	i	i	i	i	i	i	nt	nt
CCN(CC)S(=O)(=O)c1cc(NC(=O)C2CC(=O)N(Cc3ccccc3)C2)ccc1Cl (stereo not drawn)	i	i	i	i	i	i	i	i
Cc1ccc2c(=O)c(C(=O)c3ccc(F)cc3)cn(CC(=O)NCc3ccco3)c2n1	60.5	i	i	i	i	i	51.6	i	Scp1 DSF=i
O=C(Nc1ccc(F)cc1F)c1cc(-c2ccco2)nc2ccccc12	i	i	i	i	i	i	nt	nt
O=C(COC(=O)c1ccccc1Nc1ccccc1)NCc1ccco1	i	i	i	i	i	i	nt	nt
COc1ccc(Br)cc1C(=O)N/N=C/c1ccc([N+](=O)[O-])cc1	99	i	i	i	i	i	33	i	Scp1 DSF=i
C[n+]1ccccc1C1CCCC/C1=N\NC(N)=S (stereo not drawn)	112.6	i	i	i	i	i	99.7	i	Scp1 DSF=i
CC1C(=O)C(C)C(c2cccc(Br)c2)NC1c1cccc(Br)c1 (stereo not drawn)	i	i	i	i	i	i	nt	nt
COC(=O)CSc1nc(SCc2ccccc2Cl)nc2c1CCCC2	53	i	i	i	i	i	i	i
O=C(NNC(=O)c1ccccc1F)c1cccs1	i	i	i	i	i	i	nt	nt
